# Measurements from PMC9285861 (Biomacromolecules, 2019).
# Read-outs that look alike come from different tables or passages of the source.
# Assays:
# [1] = system: granulocytes; assay: Blood cell association of ThT-labeled Aβ by flow cytometry, granulocytes; assay type: cell-based, human; details: 1 h
# Procedure, shortened: (§1)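 Heparinised whole blood, or blood washed five times in PBS (950g, 10 min) and resuspended in serum-free RPMI 1640, given ThT-labeled test peptide oligomers or fibrils at 5, 10, 15 μM, 1 h at 4 and 37 °C, triplicate. RBCs lysed; antibody staining 1 h on ice; 1% formaldehyde fixation; flow cytometry with populations gated by CD3, CD14, CD56, CD19, Lin1/HLA-DR, SSC-A.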
# [2] = system: SH-SY5Y neuroblastoma cells; details: 20 μM Aβ, 15 h, triplicate, ± SD
# [3] = Thioflavin T; assay type: physicochemical; details: 50 μM Aβ, 100 μM ThT, 37 °C, without plasma proteins, Ex/Em 440/485 nm, triplicate
# [4] = system: human immune cell lines (T cells, B cells, or THP-1 cells); assay: LSPR immunoassay of cytokine secretion, immune cell lines; assay type: cell-based; details: for effect of plasma proteins on immune responses (cytokine secretion): 37 °C, human plasma versus RPMI-1640 medium, all three types of immune cells
# Procedure, shortened: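 Jurkat T (RPMI-1640, 200 μg/mL […], 10% FBS), EBV-transformed B lymphoblasts and THP-1 (50 μM mercaptoethanol) cells at 1 × 10^6 cells/mL in human plasma proteins or RPMI-1640 took test peptide oligomers or fibrils, 5, 10, 15 μM final, 2 h at 4 and 37 °C. TNF and IL-6 in medium measured on antibody–gold nanorod LSPR chips via calibration curves; triplicate.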
# [5] = system: Human monocytic THP-1 cells; assay: LSPR immunoassay of cytokine secretion, THP-1 cells; assay type: cell-based; details: 37 °C, 2 h incubation, 5, 10, 15 μM, LSPR read-out
# [6] = system: dendritic cells (DCs); assay: Blood cell association of ThT-labeled Aβ by flow cytometry, dendritic cells; assay type: cell-based, human; details: 1 h
# Procedure, shortened: as §1
# [7] = system: B cells; assay: Blood cell association of ThT-labeled Aβ by flow cytometry, B cells; assay type: cell-based, human; details: 1 h
# Procedure, shortened: as §1
# [8] = Reverse phase HPLC; assay type: physicochemical; details: Figure S2
# [9] = system: SH-SY5Y neuronal cells; details: 20 μM Aβ, 2 h
# [10] = system: monocytes; assay: Blood cell association of ThT-labeled Aβ by flow cytometry, monocytes; assay type: cell-based, human; details: 1 h, triplicate
# Procedure, shortened: as §1
# [11] = system: NK cells; assay: Blood cell association of ThT-labeled Aβ by flow cytometry, NK cells; assay type: cell-based, human; details: especially with plasma proteins, 1 h
# Procedure, shortened: as §1
# [12] = system: T cells; assay: Blood cell association of ThT-labeled Aβ by flow cytometry, T cells; assay type: cell-based, human; details: 1 h
# Procedure, shortened: as §1
# [13] = 5 μM, with plasma proteins, triplicate ± SD
# [14] = 5 μM, without plasma proteins, triplicate ± SD
# [15] = 10 μM, with plasma proteins, triplicate ± SD
# [16] = 10 μM, without plasma proteins, triplicate ± SD
# [17] = 15 μM, with plasma proteins, triplicate ± SD
# [18] = 15 μM, without plasma proteins, triplicate ± SD
substance,measurement,setting,value
AIAEGDSHVLKEGAY-MEIFDVQGHVFGGKIFRVVDLGSHNVA [AβO],association with granulocytes,[1]; with and without plasma proteins (no considerable difference),80–90%
same,cytotoxicity (PI-positive cells),[2]; with plasma proteins,30 ± 2%
same,cytotoxicity (PI-positive cells),[2]; without plasma proteins,39 ± 2.6%
same,time to saturation phase of ThT fibrillization kinetics,[3],~ 60 h
same,effect of plasma proteins on immune responses (cytokine secretion),[4],mostly promoted
same,expression of cytokines IL-6 and TNF by immune cells,"[4]; 2 h incubation, LSPR sensor",significant expression
same,"pro-inflammatory cytokine secretion (TNF, IL-6) of THP-1 cells",[5],prominent pro-inflammatory cytokine secretion
same,association with DCs,"[6]; in the absence of plasma proteins, range over 5-15 μM",78–85%
same,association with DCs,"[6]; whole blood cells (with plasma proteins), range over 5-15 μM",69–93%
same,change of association with B cells from whole blood to washed cells,"[7]; 3 concentrations (5, 10, 15 μM)",slightly decreased
same,hydrophobicity by RP-HPLC,[8],slightly hydrophobic
same,cell membrane damage by HIM,[9]; with plasma proteins,damage was reduced
same,cell membrane damage by HIM,[9]; without plasma proteins,significant damage including membrane deformation and blebbing
same,association with monocytes,"[10]; all concentrations (5, 10, 15 μM), all conditions",90–100%
same,association with NK cells,[11],very low association
AIAEGDSHVLKEGAY-MEIFDVQGHVFGGKIFRVVDLGSHNVA [Aβf],association with granulocytes,[1]; [13],7.0 ± 2.9%
same,association with granulocytes,[1]; [14],11.7 ± 0.4%
same,association with granulocytes,[1]; [15],21.6 ± 1.2%
same,association with granulocytes,[1]; [16],38.5 ± 5.4%
same,association with granulocytes,[1]; [17],35.7 ± 2.6%
same,association with granulocytes,[1]; [18],51.8 ± 3.1%
same,cytotoxicity (PI-positive cells),[2]; with plasma proteins,not affected by plasma proteins
same,cytotoxicity (PI-positive cells),[2]; without plasma proteins,13%
same,effect of plasma proteins on immune responses (cytokine secretion),[4],overall suppressed immune responses
same,association with DCs,[6]; [13],11.1 ± 3.7%
same,association with DCs,[6]; [14],38.2 ± 3.3%
same,association with DCs,[6]; [15],35 ± 0.7%
same,association with DCs,[6]; [16],69.2 ± 3.1%
same,association with DCs,[6]; [17],56.5 ± 13%
same,association with DCs,[6]; [18],71.2 ± 6.4%
same,association with B cells,"[7]; 10 μM, whole blood as the sentence is printed, triplicate ± SD",36.6 ± 6.0%
same,association with B cells,"[7]; 15 μM, whole blood as the sentence is printed, triplicate ± SD",57.1 ± 0.9%
same,association with B cells,"[7]; 3 concentrations (5, 10, 15 μM), washed cells as the sentence is printed",below 5%
same,hydrophobicity by RP-HPLC,[8],varying hydrophobicity
same,cell membrane damage by HIM,[9]; with plasma proteins,no damage was evident
same,cell membrane damage by HIM,[9]; without plasma proteins,no damage was evident
same,association with monocytes,[10]; high concentrations,60–80%
same,association with monocytes,[10]; low concentrations,20–40%
same,association with NK cells,[11],no association
same,association with T cells,"[12]; 5 μM, without plasma proteins (washed blood), triplicate ± SD",5.2 ± 0.1%
same,association with T cells,"[12]; 10 μM, without plasma proteins (washed blood), triplicate ± SD",38.2 ± 3.2%
same,association with T cells,"[12]; 15 μM, without plasma proteins (washed blood), triplicate ± SD",51.8 ± 1.5%
same,association with T cells,[12]; with plasma proteins (whole blood),< 10%
"AIAEGDSHVLKEGAY-MEIFDVQGHVFGGKIFRVVDLGSHNVA [Aβm, reference compound]",time to saturation phase of ThT fibrillization kinetics,[3],~ 60 h
